Experimental data published in ChEMBL document CHEMBL4673184, “Synthesis and biological evaluation of S-lipidated lipopeptides of a connexin 43 channel inhibitory peptide” (RSC Med Chem, 2020).
Active and inactive are the calls of the source. The calls are words filed in the database; no cut-off is given here. Where a SMILES comes first, the peptide text is derived from it. [ ]: non-standard residue; d: D form. The star is where a group is joined. Ethyl(2-stearoyloxy) = CCCCCCCCCCCCCCCCCC(=O)OCC*; Ethyl(2-palmitoyloxy) = CCCCCCCCCCCCCCCC(=O)OCC*; CH2CH2OBz(4-tBu) = CC(C)(C)c1ccc(C(=O)OCC*)cc1; Ethyl(2-decanoyloxy) = CCCCCCCCCC(=O)OCC*; Ethyl(2-butanoyloxy) = CCCC(=O)OCC*; Ethyl(2-OPiv) = CC(C)(C)C(=O)OCC*; Mpa = O=C(O)CCS

These molecules were tested against Gap junction alpha-1 protein (Homo sapiens) (UniProt P17302) (assay: Inhibition of Cx43 in hypoxic-acidic ion-shifted ringers solution-induced human cerebral microvascular endothelial cell model of ischaemic injury assessed as ATP release at 10 uM measured after 2 hrs by luciferin-luciferase based luminescence assay relative to control).
Chain of Gap junction alpha-1 protein (Homo sapiens) (P17302 whole entry): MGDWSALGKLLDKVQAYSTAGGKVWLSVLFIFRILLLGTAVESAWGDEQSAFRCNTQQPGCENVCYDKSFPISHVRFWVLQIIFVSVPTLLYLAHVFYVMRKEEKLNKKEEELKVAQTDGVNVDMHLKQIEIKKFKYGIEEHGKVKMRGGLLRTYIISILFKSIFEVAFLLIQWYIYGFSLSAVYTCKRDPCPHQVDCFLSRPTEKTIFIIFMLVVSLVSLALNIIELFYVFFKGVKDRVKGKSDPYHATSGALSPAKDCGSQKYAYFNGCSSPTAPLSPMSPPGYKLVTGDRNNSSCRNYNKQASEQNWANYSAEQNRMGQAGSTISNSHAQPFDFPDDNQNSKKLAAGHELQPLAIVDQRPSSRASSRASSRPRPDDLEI
Design: scale not given: the % may be the effect or the level left
Method in brief: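 hCMVEC (passages 8-17) seeded at 2 x 10^6/well on collagen-I (1 µg/cm²) and grown 48 h to a confluent monolayer. Washed in NR, then exposed 2 h in HAIR (pH 6.6, N₂-bubbled, low Ca²⁺, K-gluconate/NMDG) containing peptide at 10 µM. Supernatant diluted 1:10 in firefly luciferase mix and read at 560 nm against an ATP standard (0-50 nM). Expressed as % of HAIR-only, mean of n=3.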
For CCCCCCCCCCCCCCCCCC(=O)OCCSCCC(=O)N[C@H](C(=O)N[C@@H](CC(=O)O)C(=O)N[C@@H](CS)C(=O)N[C@@H](Cc1ccccc1)C(=O)N[C@@H](CC(C)C)C(=O)N[C@@H](CO)C(=O)N[C@@H](CCCNC(=N)N)C(=O)N1CCC[C@H]1C(=O)N[C@H](C(=O)N[C@@H](CCC(=O)O)C(=O)N[C@@H](CCCCN)C(=O)N[C@H](C(=O)O)[C@@H](C)O)[C@@H](C)O)C(C)C ([Mpa](Ethyl(2-stearoyloxy))VDCFLSRPTEKT-OH), the Activity was “inactive”. CCCCCCCCCCCCCCCC(=O)OCCSC[C@H](NC(=O)[C@@H]1CCCN1C(=O)[C@H](CCCNC(=N)N)NC(=O)[C@H](CO)NC(=O)[C@H](CC(C)C)NC(=O)[C@H](Cc1ccccc1)NC(=O)[C@H](CS)NC(=O)[C@H](CC(=O)O)NC(=O)[C@@H](N)C(C)C)C(=O)N[C@@H](CCC(=O)O)C(=O)N[C@@H](CCCCN)C(=O)N[C@H](C(=O)O)[C@@H](C)O (H-VDCFLSRPC(Ethyl(2-palmitoyloxy))EKT-OH) showed an Activity of 102%. With CCCCCCCCCC(=O)OCCSC[C@H](NC(=O)[C@H](CS)NC(=O)[C@H](CC(=O)O)NC(=O)[C@@H](N)C(C)C)C(=O)N[C@@H](CC(C)C)C(=O)N[C@@H](CO)C(=O)N[C@@H](CCCNC(=N)N)C(=O)N1CCC[C@H]1C(=O)N[C@H](C(=O)N[C@@H](CCC(=O)O)C(=O)N[C@@H](CCCCN)C(=O)N[C@H](C(=O)O)[C@@H](C)O)[C@@H](C)O (H-VDCC(Ethyl(2-decanoyloxy))LSRPTEKT-OH) the Activity was “inactive”. In the case of CC(C)C[C@H](NC(=O)[C@H](Cc1ccccc1)NC(=O)[C@H](CS)NC(=O)[C@H](CC(=O)O)NC(=O)[C@@H](N)C(C)C)C(=O)N[C@@H](CO)C(=O)N[C@@H](CCCNC(=N)N)C(=O)N1CCC[C@H]1C(=O)N[C@@H](CSCCOC(=O)C(C)(C)C)C(=O)N[C@@H](CCC(=O)O)C(=O)N[C@@H](CCCCN)C(=O)N[C@H](C(=O)O)[C@@H](C)O (H-VDCFLSRPC(Ethyl(2-OPiv))EKT-OH), the Activity was “inactive”. For CC(C)C[C@H](NC(=O)[C@H](CSCCOC(=O)c1ccc(C(C)(C)C)cc1)NC(=O)[C@H](CS)NC(=O)[C@H](CC(=O)O)NC(=O)[C@@H](N)C(C)C)C(=O)N[C@@H](CO)C(=O)N[C@@H](CCCNC(=N)N)C(=O)N1CCC[C@H]1C(=O)N[C@H](C(=O)N[C@@H](CCC(=O)O)C(=O)N[C@@H](CCCCN)C(=O)N[C@H](C(=O)O)[C@@H](C)O)[C@@H](C)O (H-VDCC(CH2CH2OBz(4-tBu))LSRPTEKT-OH), the Activity was “inactive”. In the case of CC(C)C[C@H](NC(=O)[C@H](Cc1ccccc1)NC(=O)[C@H](CS)NC(=O)[C@H](CC(=O)O)NC(=O)[C@@H](N)C(C)C)C(=O)N[C@@H](CSCCOC(=O)C(C)(C)C)C(=O)N[C@@H](CCCNC(=N)N)C(=O)N1CCC[C@H]1C(=O)N[C@H](C(=O)N[C@@H](CCC(=O)O)C(=O)N[C@@H](CCCCN)C(=O)N[C@H](C(=O)O)[C@@H](C)O)[C@@H](C)O (H-VDCFLC(Ethyl(2-OPiv))RPTEKT-OH), the Activity was “inactive”. With CCCCCCCCCC(=O)OCCSC[C@H](N)C(=O)N[C@@H](CC(=O)O)C(=O)N[C@@H](CS)C(=O)N[C@@H](Cc1ccccc1)C(=O)N[C@@H](CC(C)C)C(=O)N[C@@H](CO)C(=O)N[C@@H](CCCNC(=N)N)C(=O)N1CCC[C@H]1C(=O)N[C@H](C(=O)N[C@@H](CCC(=O)O)C(=O)N[C@@H](CCCCN)C(=O)N[C@H](C(=O)O)[C@@H](C)O)[C@@H](C)O (H-C(Ethyl(2-decanoyloxy))DCFLSRPTEKT-OH) the Activity was “inactive”. For CCCCCCCCCC(=O)OCCSC[C@H](NC(=O)[C@@H]1CCCN1C(=O)[C@H](CCCNC(=N)N)NC(=O)[C@H](CO)NC(=O)[C@H](CC(C)C)NC(=O)[C@H](Cc1ccccc1)NC(=O)[C@H](CS)NC(=O)[C@H](CC(=O)O)NC(=O)[C@@H](N)C(C)C)C(=O)N[C@@H](CCC(=O)O)C(=O)N[C@@H](CCCCN)C(=O)N[C@H](C(=O)O)[C@@H](C)O (H-VDCFLSRPC(Ethyl(2-decanoyloxy))EKT-OH), the Activity was “inactive”. In the case of CC(C)C[C@H](NC(=O)[C@H](CSCCOC(=O)C(C)(C)C)NC(=O)[C@H](CS)NC(=O)[C@H](CC(=O)O)NC(=O)[C@@H](N)C(C)C)C(=O)N[C@@H](CO)C(=O)N[C@@H](CCCNC(=N)N)C(=O)N1CCC[C@H]1C(=O)N[C@H](C(=O)N[C@@H](CCC(=O)O)C(=O)N[C@@H](CCCCN)C(=O)N[C@H](C(=O)O)[C@@H](C)O)[C@@H](C)O (H-VDCC(Ethyl(2-OPiv))LSRPTEKT-OH), the Activity was 23.4%. With CCCC(=O)OCCSC[C@H](NC(=O)[C@@H]1CCCN1C(=O)[C@H](CCCNC(=N)N)NC(=O)[C@H](CO)NC(=O)[C@H](CC(C)C)NC(=O)[C@H](Cc1ccccc1)NC(=O)[C@H](CS)NC(=O)[C@H](CC(=O)O)NC(=O)[C@@H](N)C(C)C)C(=O)N[C@@H](CCC(=O)O)C(=O)N[C@@H](CCCCN)C(=O)N[C@H](C(=O)O)[C@@H](C)O (H-VDCFLSRPC(Ethyl(2-butanoyloxy))EKT-OH) the Activity was “inactive”. Work on CCCCCCCCCCCCCCCCCC(=O)OCCSC[C@H](NC(=O)[C@@H](NC(=O)[C@@H]1CCCN1C(=O)[C@H](CCCNC(=N)N)NC(=O)[C@H](CO)NC(=O)[C@H](CC(C)C)NC(=O)[C@H](Cc1ccccc1)NC(=O)[C@H](CS)NC(=O)[C@H](CC(=O)O)NC(=O)[C@@H](N)C(C)C)[C@@H](C)O)C(=O)N[C@@H](CCCCN)C(=O)N[C@H](C(=O)O)[C@@H](C)O (H-VDCFLSRPTC(Ethyl(2-stearoyloxy))KT-OH) yielded an Activity of 83.7%. For CCCC(=O)OCCSC[C@H](N)C(=O)N[C@@H](CC(=O)O)C(=O)N[C@@H](CS)C(=O)N[C@@H](Cc1ccccc1)C(=O)N[C@@H](CC(C)C)C(=O)N[C@@H](CO)C(=O)N[C@@H](CCCNC(=N)N)C(=O)N1CCC[C@H]1C(=O)N[C@H](C(=O)N[C@@H](CCC(=O)O)C(=O)N[C@@H](CCCCN)C(=O)N[C@H](C(=O)O)[C@@H](C)O)[C@@H](C)O (H-C(Ethyl(2-butanoyloxy))DCFLSRPTEKT-OH), the Activity was “inactive”. For CCCCCCCCCC(=O)OCCSCCC(=O)N[C@H](C(=O)N[C@@H](CC(=O)O)C(=O)N[C@@H](CS)C(=O)N[C@@H](Cc1ccccc1)C(=O)N[C@@H](CC(C)C)C(=O)N[C@@H](CO)C(=O)N[C@@H](CCCNC(=N)N)C(=O)N1CCC[C@H]1C(=O)N[C@H](C(=O)N[C@@H](CCC(=O)O)C(=O)N[C@@H](CCCCN)C(=O)N[C@H](C(=O)O)[C@@H](C)O)[C@@H](C)O)C(C)C ([Mpa](Ethyl(2-decanoyloxy))VDCFLSRPTEKT-OH), the Activity was “inactive”. CC(C)C[C@H](NC(=O)[C@H](Cc1ccccc1)NC(=O)[C@H](CS)NC(=O)[C@H](CC(=O)O)NC(=O)[C@@H](NC(=O)CCSCCOC(=O)C(C)(C)C)C(C)C)C(=O)N[C@@H](CO)C(=O)N[C@@H](CCCNC(=N)N)C(=O)N1CCC[C@H]1C(=O)N[C@H](C(=O)N[C@@H](CCC(=O)O)C(=O)N[C@@H](CCCCN)C(=O)N[C@H](C(=O)O)[C@@H](C)O)[C@@H](C)O ([Mpa](Ethyl(2-OPiv))VDCFLSRPTEKT-OH) was tested, and the Activity was “inactive”. CCCCCCCCCC(=O)OCCSC[C@H](NC(=O)[C@@H](NC(=O)[C@@H]1CCCN1C(=O)[C@H](CCCNC(=N)N)NC(=O)[C@H](CO)NC(=O)[C@H](CC(C)C)NC(=O)[C@H](Cc1ccccc1)NC(=O)[C@H](CS)NC(=O)[C@H](CC(=O)O)NC(=O)[C@@H](N)C(C)C)[C@@H](C)O)C(=O)N[C@@H](CCCCN)C(=O)N[C@H](C(=O)O)[C@@H](C)O (H-VDCFLSRPTC(Ethyl(2-decanoyloxy))KT-OH) showed an Activity of 96%. With CC(C)C[C@H](NC(=O)[C@H](Cc1ccccc1)NC(=O)[C@H](CS)NC(=O)[C@H](CC(=O)O)NC(=O)[C@@H](NC(=O)CCSCCOC(=O)c1ccc(C(C)(C)C)cc1)C(C)C)C(=O)N[C@@H](CO)C(=O)N[C@@H](CCCNC(=N)N)C(=O)N1CCC[C@H]1C(=O)N[C@H](C(=O)N[C@@H](CCC(=O)O)C(=O)N[C@@H](CCCCN)C(=O)N[C@H](C(=O)O)[C@@H](C)O)[C@@H](C)O ([Mpa](CH2CH2OBz(4-tBu))VDCFLSRPTEKT-OH) the Activity was “inactive”. With CC(C)C[C@H](NC(=O)[C@H](Cc1ccccc1)NC(=O)[C@H](CS)NC(=O)[C@H](CC(=O)O)NC(=O)[C@@H](N)C(C)C)C(=O)N[C@@H](CSCCOC(=O)c1ccc(C(C)(C)C)cc1)C(=O)N[C@@H](CCCNC(=N)N)C(=O)N1CCC[C@H]1C(=O)N[C@H](C(=O)N[C@@H](CCC(=O)O)C(=O)N[C@@H](CCCCN)C(=O)N[C@H](C(=O)O)[C@@H](C)O)[C@@H](C)O (H-VDCFLC(CH2CH2OBz(4-tBu))RPTEKT-OH) the Activity was “inactive”. For CCCCCCCCCCCCCCCC(=O)OCCSCCC(=O)N[C@H](C(=O)N[C@@H](CC(=O)O)C(=O)N[C@@H](CS)C(=O)N[C@@H](Cc1ccccc1)C(=O)N[C@@H](CC(C)C)C(=O)N[C@@H](CO)C(=O)N[C@@H](CCCNC(=N)N)C(=O)N1CCC[C@H]1C(=O)N[C@H](C(=O)N[C@@H](CCC(=O)O)C(=O)N[C@@H](CCCCN)C(=O)N[C@H](C(=O)O)[C@@H](C)O)[C@@H](C)O)C(C)C ([Mpa](Ethyl(2-palmitoyloxy))VDCFLSRPTEKT-OH), the Activity was “inactive”. For CCCCCCCCCCCCCCCC(=O)OCCSC[C@H](N)C(=O)N[C@@H](CC(=O)O)C(=O)N[C@@H](CS)C(=O)N[C@@H](Cc1ccccc1)C(=O)N[C@@H](CC(C)C)C(=O)N[C@@H](CO)C(=O)N[C@@H](CCCNC(=N)N)C(=O)N1CCC[C@H]1C(=O)N[C@H](C(=O)N[C@@H](CCC(=O)O)C(=O)N[C@@H](CCCCN)C(=O)N[C@H](C(=O)O)[C@@H](C)O)[C@@H](C)O (H-C(Ethyl(2-palmitoyloxy))DCFLSRPTEKT-OH), the Activity was “inactive”. With CC(C)C[C@H](NC(=O)[C@H](Cc1ccccc1)NC(=O)[C@H](CS)NC(=O)[C@H](CC(=O)O)NC(=O)[C@@H](N)C(C)C)C(=O)N[C@@H](CO)C(=O)N[C@@H](CCCNC(=N)N)C(=O)N1CCC[C@H]1C(=O)N[C@@H](CSCCOC(=O)c1ccc(C(C)(C)C)cc1)C(=O)N[C@@H](CCC(=O)O)C(=O)N[C@@H](CCCCN)C(=O)N[C@H](C(=O)O)[C@@H](C)O (H-VDCFLSRPC(CH2CH2OBz(4-tBu))EKT-OH) the Activity was “inactive”.
